Experimental data published in ChEMBL document CHEMBL3393005, “Design and synthesis of novel 2-pyrazoline-1-ethanone derivatives as selective MAO inhibitors” (Bioorg Med Chem, 2015).

How the values were obtained:
[1] = molecular target: T1, Amine oxidase [flavin-containing] B (Homo sapiens, UniProt P27338); test: Inhibition of human recombinant MAO-B using p-tyramine as substrate assessed as production of H2O2 incubated for 15 mins prior to substrate addition measured after 20 mins by microplate fluorescence reader analysis
T1 sequence (P27338 whole entry): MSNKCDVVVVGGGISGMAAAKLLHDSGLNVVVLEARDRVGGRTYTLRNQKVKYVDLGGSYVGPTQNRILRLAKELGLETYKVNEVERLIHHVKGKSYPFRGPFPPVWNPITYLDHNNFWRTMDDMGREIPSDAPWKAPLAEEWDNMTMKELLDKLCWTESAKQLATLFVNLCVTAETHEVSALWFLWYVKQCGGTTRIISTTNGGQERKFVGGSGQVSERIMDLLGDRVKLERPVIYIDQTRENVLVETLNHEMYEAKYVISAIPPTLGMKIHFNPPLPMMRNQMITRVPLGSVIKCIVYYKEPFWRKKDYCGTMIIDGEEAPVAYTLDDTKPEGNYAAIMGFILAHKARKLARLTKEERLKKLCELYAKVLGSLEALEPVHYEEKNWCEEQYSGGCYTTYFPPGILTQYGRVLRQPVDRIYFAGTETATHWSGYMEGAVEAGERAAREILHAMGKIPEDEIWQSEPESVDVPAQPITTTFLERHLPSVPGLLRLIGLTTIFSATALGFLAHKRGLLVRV

[2] = molecular target: T2, Amine oxidase [flavin-containing] A (Homo sapiens, UniProt P21397); test: Inhibition of human recombinant MAO-A using p-tyramine as substrate assessed as production of H2O2 incubated for 15 mins prior to substrate addition measured after 20 mins by microplate fluorescence reader analysis
T2 sequence (P21397 whole entry): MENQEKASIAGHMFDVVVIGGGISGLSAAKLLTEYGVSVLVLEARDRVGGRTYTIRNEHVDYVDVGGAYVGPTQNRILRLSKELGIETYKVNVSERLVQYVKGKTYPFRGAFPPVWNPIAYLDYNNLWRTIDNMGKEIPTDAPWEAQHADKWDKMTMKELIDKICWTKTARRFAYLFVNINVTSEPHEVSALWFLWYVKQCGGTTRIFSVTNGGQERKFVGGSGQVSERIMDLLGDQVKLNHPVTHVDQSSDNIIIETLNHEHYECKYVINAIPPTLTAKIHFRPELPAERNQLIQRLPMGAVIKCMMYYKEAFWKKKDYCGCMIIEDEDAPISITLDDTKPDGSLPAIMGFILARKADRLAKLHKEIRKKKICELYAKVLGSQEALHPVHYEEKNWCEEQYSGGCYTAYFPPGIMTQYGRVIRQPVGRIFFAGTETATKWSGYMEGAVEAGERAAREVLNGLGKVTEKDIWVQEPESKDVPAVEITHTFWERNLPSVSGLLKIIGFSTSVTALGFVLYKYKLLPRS

Homo sapiens = organism: Homo sapiens; test: Selectivity index, ratio of IC50 for human recombinant MAO-B to IC50 for human recombinant MAO-A
Summary of the method: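 SI = IC50(MAO-B)/IC50(MAO-A), both from the same Amplex Red/p-tyramine H2O2 fluorimetric assay. Each isoform came from microsomes of baculovirus-infected insect cells: MAO-A at 1.1 µg, MAO-B at 7.5 µg, matched to equal velocity.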

[3] = molecular target: T1, Amine oxidase [flavin-containing] B; test: Inhibition of human recombinant MAO-B using p-tyramine as substrate assessed as production of H2O2 incubated for 15 mins prior to substrate addition at 60 uM measured after 20 mins by microplate fluorescence reader analysis
[4] = molecular target: T2, Amine oxidase [flavin-containing] A; test: Inhibition of human recombinant MAO-A using p-tyramine as substrate assessed as production of H2O2 incubated for 15 mins prior to substrate addition at 60 uM […] by microplate fluorescence reader analysis; settings: 20 min

SMILES	IC50 [1]	IC50 [2]	Ratio IC50 (Homo sapiens)	INH [3]	inhibition (INH) [4]
O=C(CBr)N1N=C(c2ccc(F)cc2)CC1c1ccccc1O (centres undefined)	52.9 µM	6 µM	8.8	–	–
CC1=NN(C(=O)CN2CCN(CCO)CC2)C(c2cc(Br)cc(Br)c2O)C1 (centres undefined)	42.3 µM	12.3 µM	3.4	–	–
O=C(CN1CCOCC1)N1N=C(c2ccc(Cl)cc2)CC1c1ccccc1O (centres undefined)	31.5 µM	21.2 µM	1.5	–	–
O=C(CN1CCCCC1)N1N=C(c2ccc(F)cc2)CC1c1cc(Cl)ccc1O (centres undefined)	–	3.72 µM	16.1	Not Active	–
O=C(Cn1ccnc1)N1N=C(c2ccc(F)cc2)CC1c1ccccc1O (centres undefined)	–	26.3 µM	2.3	Not Active	–
O=C(CN1CCOCC1)N1N=C(c2ccccc2)CC1c1ccccc1O (centres undefined)	–	23.2 µM	2.6	Not Active	–
CC1=NN(C(=O)CN2CCC(O)CC2)C(c2cc(Br)cc(Br)c2O)C1 (centres undefined)	–	12.4 µM	4.8	Not Active	–
CC1=NN(C(=O)CN2CCCCC2)C(c2cc(Cl)ccc2O)C1 (centres undefined)	55.9 µM	10.5 µM	5.3	–	–
O=C(Cn1ccnc1)N1N=C(c2ccccc2)CC1c1ccccc1O (centres undefined)	59.4 µM	–	1	–	Not Active
Cc1ccc(C2=NN(C(=O)CN3CCCCC3)C(c3ccccc3O)C2)cc1 (centres undefined)	45.6 µM	11.3 µM	4	–	–
CC1=NN(C(=O)CN2CCNCC2)C(c2cc(Br)cc(Br)c2O)C1 (centres undefined)	–	2 µM	30	Not Active	–
CC1=NN(C(=O)CN2CCC(=O)CC2)C(c2cc(Br)cc(Br)c2O)C1 (centres undefined)	58.9 µM	8.38 µM	7	–	–
COc1ccc(C2=NN(C(=O)Cn3ccnc3)C(c3cc(Cl)ccc3O)C2)cc1 (centres undefined)	–	–	–	Not Active	Not Active
COc1ccc(C2=NN(C(=O)Cn3ccnc3)C(c3ccccc3O)C2)cc1 (centres undefined)	–	–	–	Not Active	Not Active
Cc1ccc(C2=NN(C(=O)CBr)C(c3cc(Cl)ccc3O)C2)cc1 (centres undefined)	–	5.22 µM	11.5	Not Active	–
O=C(CN1CCCCC1)N1N=C(c2ccccc2)CC1c1ccccc1O (centres undefined)	50.6 µM	9.51 µM	5.3	–	–
C#CCN(C)[C@H](C)Cc1ccccc1 [SELEGILINE]	–	–	–	–	Not Active
O=C(CN1CCCCC1)N1N=C(c2ccc(Cl)cc2)CC1c1cc(Cl)ccc1O (centres undefined)	44.1 µM	6.01 µM	7.3	–	–
O=C(CN1CCOCC1)N1N=C(c2ccc(F)cc2)CC1c1cc(Cl)ccc1O (centres undefined)	30.2 µM	24.3 µM	1.2	–	–

SMILES	IC50 [1]	IC50 [2]	Ratio IC50 (Homo sapiens)	INH [3]	inhibition (INH) [4]
O=C(Cn1ccnc1)N1N=C(c2ccc(F)cc2)CC1c1cc(Cl)ccc1O (centres undefined)	–	–	–	Not Active	Not Active
COc1ccc(C2=NN(C(=O)CN3CCCCC3)C(c3cc(Cl)ccc3O)C2)cc1 (centres undefined)	–	9.65 µM	6.2	Not Active	–
Cc1ccc(C2=NN(C(=O)Cn3ccnc3)C(c3ccccc3O)C2)cc1 (centres undefined)	41.3 µM	–	0.69	–	Not Active
O=C(CN1CCCCC1)N1N=C(c2ccc(F)cc2)CC1c1ccccc1O (centres undefined)	47.4 µM	8.02 µM	5.9	–	–
CC1=NN(C(=O)CN2CCC(CO)CC2)C(c2cc(Br)cc(Br)c2O)C1 (centres undefined)	30.1 µM	25.7 µM	1.2	–	–
COc1ccc(C2=NN(C(=O)CN3CCCCC3)C(c3ccccc3O)C2)cc1 (centres undefined)	59.4 µM	12.7 µM	4.7	–	–
O=C(CN1CCOCC1)N1N=C(c2ccc(F)cc2)CC1c1ccccc1O (centres undefined)	–	16.9 µM	3.6	Not Active	–
Cc1ccc(C2=NN(C(=O)CN3CCCCC3)C(c3cc(Cl)ccc3O)C2)cc1 (centres undefined)	56.2 µM	14.4 µM	3.9	–	–
O=C(CN1CCNCC1)N1N=C(c2ccc(F)cc2)CC1c1cc(Cl)ccc1O (centres undefined)	58.9 µM	2.4 µM	24.5	–	–
CC1=NN(C(=O)Cn2ccnc2)C(c2cc(Cl)ccc2O)C1 (centres undefined)	–	30.3 µM	2	Not Active	–
COc1ccc(C2=NN(C(=O)CN3CCOCC3)C(c3ccccc3O)C2)cc1 (centres undefined)	–	24.5 µM	2.5	Not Active	–
O=C(CN1CCCCC1)N1N=C(c2ccc(Cl)cc2)CC1c1ccccc1O (centres undefined)	40.1 µM	7.25 µM	5.5	–	–
Cc1ccc(C2=NN(C(=O)CN3CCOCC3)C(c3cc(Cl)ccc3O)C2)cc1 (centres undefined)	–	27 µM	2.2	Not Active	–
CC1=NN(C(=O)CN2CCCCC2)C(c2cc(Br)cc(Br)c2O)C1 (centres undefined)	49.9 µM	7.8 µM	6.4	–	–
Cc1ccc(C2=NN(C(=O)Cn3ccnc3)C(c3cc(Cl)ccc3O)C2)cc1 (centres undefined)	16.1 µM	–	0.27	–	Not Active
O=C(CN1CCOCC1)N1N=C(c2ccc(Cl)cc2)CC1c1cc(Cl)ccc1O (centres undefined)	55.1 µM	31.2 µM	1.8	–	–
Cc1ccc(C2=NN(C(=O)CN3CCOCC3)C(c3ccccc3O)C2)cc1 (centres undefined)	–	20 µM	3	Not Active	–
CC1=NN(C(=O)CN2CCOCC2)C(c2cc(Cl)ccc2O)C1 (centres undefined)	41.8 µM	13.1 µM	3.2	–	–
COc1ccc(C2=NN(C(=O)CN3CCOCC3)C(c3cc(Cl)ccc3O)C2)cc1 (centres undefined)	56.5 µM	18.3 µM	3.1	–	–
